# Test results reported in ChEMBL document CHEMBL3407477, “Synthesis and biological evaluation of compact, conformationally constrained bifunctional opioid agonist - neurokinin-1 antagonist peptidomimetics” (Eur J Med Chem, 2015).
# Active and inactive are the calls of the source.
# How the values were obtained:
# [1] = species: Rattus norvegicus; experiment: Selectivity ratio of Ki for rat brain DOR to Ki for rat brain MOR
# [2] = species: Rattus norvegicus; experiment: Antinociceptive activity in Wistar rat at 0.001 to 0.1 nmol, it after 30 mins by tail flick test; assay type: functional, organism-based
# How it was run: (§1)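 Naive male Wistar rats (250-300 g) with i.t. catheters received a single i.t. injection in water for injection (5 µl plus 10 µl flush), 7 days after catheter implantation. Tail-flick latency to a light-bulb heat stimulus at two-thirds of tail length was read 30 min post-dose (timepoints up to 180 min), with a 9 s cut-off. Data are %MPE = (TL-BL)/(cut-off-BL)×100, 7-12 rats/group, ANOVA with Bonferroni.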
# [3] = species: Rattus norvegicus; experiment: Antiallodynic effect in Wistar rat chronic constriction injury model at 0.001 to 1 nmol, it measured 7 days post CCI challenge by Von Frey test; assay type: functional, organism-based
# How it was run: (§2)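 Male Wistar rats (300-350 g) with i.t. catheters (L4-L6) had CCI made by four loose silk ligatures on the right sciatic nerve. On day 7 they received a single i.t. dose in water for injection. Mechanical allodynia was measured 30 min later with an automatic von Frey device (0.5-26 g) on the midplantar hind paw. Data are %MPE, 6-12 rats/group, ANOVA with Bonferroni.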
# [4] = species: Rattus norvegicus; experiment: Reduction of hyperalgesia in Wistar rat chronic constriction injury model at 1 nmol, it measured 7 days post CCI challenge by cold plate test; assay type: functional, organism-based
# How it was run: (§3)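 In catheterized male Wistar rats with sciatic CCI, a single i.t. dose in water for injection was given on day 7. Thermal hyperalgesia was measured 30 min later as latency to hind-paw shake on a 5 °C cold plate. Data are %MPE, 6-12 rats/group, ANOVA with Bonferroni.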
# [5] = biological target: T1, Substance-P receptor (Homo sapiens, UniProt P25103); experiment: Displacement of [3H]SP from human NK1 receptor expressed in CHO cells after 20 mins by liquid scintillation counting analysis; assay type: cell-based
# T1 sequence (P25103 whole entry): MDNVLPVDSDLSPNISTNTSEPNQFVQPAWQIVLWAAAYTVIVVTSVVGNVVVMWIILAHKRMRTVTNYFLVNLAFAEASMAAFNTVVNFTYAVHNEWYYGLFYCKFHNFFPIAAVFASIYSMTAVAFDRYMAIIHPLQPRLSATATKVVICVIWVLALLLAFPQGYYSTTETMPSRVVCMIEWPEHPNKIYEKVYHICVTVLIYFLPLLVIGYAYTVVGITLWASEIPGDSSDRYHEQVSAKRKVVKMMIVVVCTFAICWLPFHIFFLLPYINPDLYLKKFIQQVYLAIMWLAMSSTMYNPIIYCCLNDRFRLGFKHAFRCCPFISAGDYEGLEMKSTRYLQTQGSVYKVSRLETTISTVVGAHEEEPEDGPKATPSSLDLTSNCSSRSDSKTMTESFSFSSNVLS
# How it was run: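 Membranes from hNK1/CHO cells (20 µg) were incubated with 0.4 nM [3H]SP and six test concentrations in duplicate. Buffer was 50 mM Tris pH 7.4 with 5 mM MgCl2, bacitracin, bestatin, captopril and PMSF, for 20 min at 25 °C. Nonspecific binding was defined with 10 µM SP. Samples were filtered on PEI-soaked GF/B, counted by scintillation, three independent experiments. Ki by Cheng-Prusoff from nonlinear-regression IC50.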
# [6] = species: Rattus norvegicus; experiment: Antinociceptive activity in Wistar rat at 0.001 to 0.1 nmol, it after 30 mins to 2 hrs by tail flick test; assay type: functional, organism-based
# [7] = system: Mus musculus; experiment: Antinociceptive activity in C57Bl6 mouse at 1.21 umol/kg, iv after 30 mins by tail flick test; assay type: functional, organism-based
# How it was run: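 Male C57Bl6 mice (25-28 g) received a single i.v. dose dissolved in saline or water for injection. Radiant-heat tail-flick latency was measured at 5, 15, 30, 60, 120 and 180 min, with a 7 s cut-off. Data are %MPE, 6-8 mice/group.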
# [8] = species: Rattus norvegicus; experiment: Toxicity in Wistar rat chronic constriction injury model at 1 nmol, it measured 7 days post CCI challenge; assay type: organism-based; conditions: in vivo, icv_or_intrathecal, 168 h
# [9] = species: Rattus norvegicus; experiment: Antinociceptive activity in Wistar rat at 0.1 nmol, it after 30 mins by tail flick test; assay type: functional; how it was run: as §1
# [10] = biological target: Mu-type opioid receptor (Rattus norvegicus, UniProt P33535); experiment: Displacement of [3H]DAMGO from rat brain MOR after 2 hrs
# Mu-type opioid receptor (Rattus norvegicus, UniProt P33535), sequence (P33535 whole entry): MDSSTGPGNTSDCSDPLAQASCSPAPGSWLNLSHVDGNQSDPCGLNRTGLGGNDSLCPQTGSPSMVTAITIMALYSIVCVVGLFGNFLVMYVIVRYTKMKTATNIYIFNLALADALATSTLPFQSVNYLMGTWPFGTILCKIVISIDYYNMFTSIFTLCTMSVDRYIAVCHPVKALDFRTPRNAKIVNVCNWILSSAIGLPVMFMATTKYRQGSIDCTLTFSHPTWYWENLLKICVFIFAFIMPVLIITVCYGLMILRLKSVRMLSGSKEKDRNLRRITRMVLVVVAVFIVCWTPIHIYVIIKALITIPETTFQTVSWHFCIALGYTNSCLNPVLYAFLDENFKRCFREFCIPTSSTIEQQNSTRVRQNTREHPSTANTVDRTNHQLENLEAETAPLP
# How it was run: (§4)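 Rat brain membranes were incubated 2 h at 0 °C with 0.72 nM [3H]DAMGO (MOR) or 0.78 nM [3H]DSLET (DOR). IC50 came from log-dose displacement curves.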
# [11] = biological target: Delta-type opioid receptor (Rattus norvegicus, UniProt P33533); experiment: Displacement of [3H]DSLET from rat brain DOR after 2 hrs; how it was run: as §4
# Delta-type opioid receptor (Rattus norvegicus, UniProt P33533), sequence (P33533 whole entry): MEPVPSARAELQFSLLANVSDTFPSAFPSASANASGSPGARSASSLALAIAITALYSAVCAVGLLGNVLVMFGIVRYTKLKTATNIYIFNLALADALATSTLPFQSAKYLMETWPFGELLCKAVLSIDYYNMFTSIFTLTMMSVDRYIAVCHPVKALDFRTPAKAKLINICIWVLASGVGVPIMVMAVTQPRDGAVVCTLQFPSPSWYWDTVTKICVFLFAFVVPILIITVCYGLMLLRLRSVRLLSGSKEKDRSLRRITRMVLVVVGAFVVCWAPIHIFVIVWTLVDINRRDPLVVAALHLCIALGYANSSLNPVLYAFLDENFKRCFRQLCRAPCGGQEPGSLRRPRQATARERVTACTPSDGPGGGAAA
# [12] = biological target: Mu-type opioid receptor (Cavia porcellus, UniProt P97266); experiment: Activation of MOR in guinea pig ileum; assay type: tissue-based
# Mu-type opioid receptor (Cavia porcellus, UniProt P97266), sequence (P97266 whole entry): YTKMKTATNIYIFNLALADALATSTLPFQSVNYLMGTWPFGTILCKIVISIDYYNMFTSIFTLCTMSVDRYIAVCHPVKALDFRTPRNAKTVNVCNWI
# How it was run: (§5)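 Isolated guinea pig ileum (MOR) and mouse vas deferens (DOR) bioassays. A [Leu5]enkephalin standard dose-response curve was run on each tissue preparation, and test IC50 values were normalized to it. Values are means of 3-4 experiments.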
# [13] = biological target: Delta-type opioid receptor (Mus musculus, UniProt P32300); experiment: Activation of DOR in mouse vas deferens; how it was run: as §5
# Delta-type opioid receptor (Mus musculus, UniProt P32300), sequence (P32300 whole entry): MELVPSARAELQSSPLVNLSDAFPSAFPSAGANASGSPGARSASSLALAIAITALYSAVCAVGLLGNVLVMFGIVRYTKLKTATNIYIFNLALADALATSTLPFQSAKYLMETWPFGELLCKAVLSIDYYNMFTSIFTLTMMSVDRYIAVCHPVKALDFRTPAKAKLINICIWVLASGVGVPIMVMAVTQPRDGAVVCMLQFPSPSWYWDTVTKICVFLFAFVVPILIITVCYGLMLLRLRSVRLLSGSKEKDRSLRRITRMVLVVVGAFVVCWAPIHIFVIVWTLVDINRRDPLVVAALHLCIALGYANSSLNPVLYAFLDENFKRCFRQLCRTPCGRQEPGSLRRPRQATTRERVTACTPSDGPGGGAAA
# [14] = biological target: Mu-type opioid receptor (Cavia porcellus) (UniProt P97266); experiment: Partial agonist activity at MOR in guinea pig ileum; assay type: tissue-based; how it was run: as §5
# Mu-type opioid receptor (Cavia porcellus), sequence (P97266 whole entry): as the sequence (P97266 whole entry) above
# [15] = biological target: Mu-type opioid receptor (Cavia porcellus) (UniProt P97266); experiment: Antagonist activity at MOR in guinea pig ileum; assay type: tissue-based
# [16] = species: Rattus norvegicus; experiment: Antinociceptive activity in Wistar rat at 1 to 50 nmol, it after 30 mins by tail flick test; assay type: functional, organism-based
# How it was run: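 Male Wistar rats (250-300 g), naive, with chronic i.t. catheters inserted through the atlanto-occipital membrane to L4-L6 under pentobarbital anaesthesia. Tested on day 7 after implantation. Drug in water for injection was given as a single 5 µl i.t. injection, then 10 µl flush. Tail-flick (light-bulb heat at two-thirds tail length, 9 s cut-off) was read 30 min post-dose. Values are %MPE vs baseline; 7-12 rats/group; ANOVA/Bonferroni.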
# [17] = system: Rattus norvegicus; experiment: Antinociceptive activity in Wistar rat up to 1.21 umol/kg, iv after 30 mins by tail flick test; assay type: functional, organism-based
# [18] = system: Rattus norvegicus; experiment: Toxicity in Wistar rat assessed as seizures at 9.5 nmol, iv; assay type: organism-based; conditions: in vivo
# [19] = system: Rattus norvegicus; experiment: Toxicity in Wistar rat assessed as death at 9.5 nmol, iv; assay type: organism-based; conditions: in vivo
# [20] = species: Rattus norvegicus; experiment: Antiallodynic effect in Wistar rat chronic constriction injury model at 0.1 to 1 nmol, it measured 7 days post CCI challenge by Von Frey test; assay type: functional, organism-based; how it was run: as §2
# [21] = biological target: T1, Substance-P receptor; experiment: Antagonist activity at human NK1 receptor expressed in CHO cells by luminescence assay in presence of SP peptide; assay type: cell-based; conditions: read-out: pA2 (converted)
# [22] = species: Rattus norvegicus; experiment: Antiallodynic effect in Wistar rat chronic constriction injury model at 0.35 to 35 nmol, it measured 7 days post CCI challenge by Von Frey test; assay type: functional, organism-based; how it was run: as §2
# [23] = system: Rattus norvegicus; experiment: Antinociceptive activity in it dosed Wistar rat after 30 mins by tail flick test; assay type: functional; how it was run: as §1
# [24] = system: Rattus norvegicus; experiment: Antiallodynic effect in it dosed Wistar rat measured 7 days post CCI challenge by Von Frey test; assay type: functional; how it was run: as §2
# [25] = system: Rattus norvegicus; experiment: Reduction of hyperalgesia in it dosed Wistar rat measured 7 days post CCI challenge by cold plate test; assay type: functional; how it was run: as §3
# [26] = system: Rattus norvegicus; experiment: Antiallodynic effect in Wistar rat chronic constriction injury model assessed as tolerance to neuropathic pain at 3.5 nmol, it qd for 6 days administered from 7 days post CCI challenge to day 13 by Von Frey test; assay type: functional, organism-based
# How it was run: (§6)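 CCI Wistar rats received once-daily i.t. injections (morphine 3.5 nmol, hybrids 1 nmol, in water for injection) from day 7 to day 13 after CCI. Von Frey and 5 °C cold plate tests were run 30 min after each dose. Data are %MPE and AUC, 12-16 rats/group, ANOVA with Bonferroni.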
# [27] = system: Rattus norvegicus; experiment: Antiallodynic effect in Wistar rat chronic constriction injury model assessed as tolerance to neuropathic pain at 3.5 nmol, it qd for 6 days administered from 7 days post CCI challenge to day 13 by cold plate test; assay type: functional, organism-based; how it was run: as §6
# [28] = system: Rattus norvegicus; experiment: Antiallodynic effect in Wistar rat chronic constriction injury model assessed as cross tolerance developement pretreated with H-Dmt-D-Arg-Aba-Gly-NMe-3',5'-(CF3)2-Bn at 1 nmol, it qd for 6 days administered from 7 days post CCI challenge to day 13 measured 30 mins post morphine challenge by Von frey test; assay type: functional, organism-based
# How it was run: (§7)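 CCI Wistar rats were made tolerant by 6 days of once-daily i.t. dosing (morphine 3.5 nmol or hybrid 1 nmol). On day 13 they received a single i.t. challenge (morphine 3.5 nmol or hybrid 1 nmol) against repeated-vehicle controls. Von Frey and cold plate tests were run 30 min later. Data are %MPE, 6-8 rats/group, ANOVA with Bonferroni.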
# [29] = system: Rattus norvegicus; experiment: Antiallodynic effect in Wistar rat chronic constriction injury model assessed as cross tolerance developement pretreated with H-Dmt-D-Arg-Aba-beta-Ala-NMe-Bn at 1 nmol, it qd for 6 days administered from 7 days post CCI challenge to day 13 measured 30 mins post morphine challenge by Von Frey test; assay type: functional, organism-based; how it was run: as §7
# [30] = system: Rattus norvegicus; experiment: Antiallodynic effect in Wistar rat chronic constriction injury model assessed as cross tolerance developement pretreated with H-Dmt-D-Arg-Aba-Gly-NMe-3',5'-(CF3)2-Bn at 1 nmol, it qd for 6 days administered from 7 days post CCI challenge to day 13 measured 30 mins post morphine challenge by cold plate test; assay type: functional, organism-based; how it was run: as §7
# [31] = system: Rattus norvegicus; experiment: Antiallodynic effect in Wistar rat chronic constriction injury model assessed as cross tolerance developement pretreated with H-Dmt-D-Arg-Aba-beta-Ala-NMe-Bn at 1 nmol, it qd for 6 days administered from 7 days post CCI challenge to day 13 measured 30 mins post morphine challenge by cold plate test; assay type: functional, organism-based; how it was run: as §7
smiles,measurement,setting,value
Cc1cc(O)cc(C)c1C[C@H](N)C(=O)N[C@H](CCCNC(=N)N)C(=O)N[C@H]1Cc2ccccc2CN(CC(N)=O)C1=O,Ratio Ki,[1],4
same,Activity,[2],Active
same,Activity,[3],Active
same,Activity,[4],Active
Cc1cc(O)cc(C)c1C[C@H](N)C(=O)N[C@H](CCCNC(=N)N)C(=O)N[C@H]1Cc2ccccc2CN(CCC(=O)N(Cc2cc(C(F)(F)F)cc(C(F)(F)F)c2)CC(C)C)C1=O,Ki,[5],743 nM
Cc1cc(O)cc(C)c1C[C@H](N)C(=O)N[C@H](CCCNC(=N)N)C(=O)N[C@H]1Cc2ccccc2CN(CCC(N)=O)C1=O,Ratio Ki,[1],12.7
same,Activity,[6],Active
same,Activity,[7],Active
same,Activity,[3],Active
same,Activity,[8],Toxic
same,Activity,[4],Active
same,MPE,[9],99.7%
Cc1cc(O)cc(C)c1C[C@H](N)C(=O)N[C@H](CCCNC(N)=O)C(=O)N[C@H]1Cc2ccccc2CN(CCC(=O)N(C)Cc2ccccc2)C1=O,Ki,[10],0.28 nM
same,Ki,[11],0.48 nM
same,Ratio Ki,[1],1.7
same,Ki,[5],3000 nM
same,IC50,[12],0.96 nM
same,IC50,[13],0.33 nM
Cc1cc(O)cc(C)c1C[C@H](N)C(=O)N[C@H](CCCN=C(N)N)C(=O)N[C@H]1Cc2ccccc2CN(CC(N)=O)C1=O,Activity,[8],Toxic
Cc1cc(O)cc(C)c1C[C@H](N)C(=O)N[C@H](CCCNC(=N)N)C(=O)N[C@H]1Cc2ccccc2CN(CC(=O)N(Cc2cc(C(F)(F)F)cc(C(F)(F)F)c2)CC(C)C)C1=O,Ki,[5],35 nM
same,Activity,[14],19.7 nM
same,Ke,[15],12.7 nM
same,IC50,[13],14.5 nM
Cc1cc(O)cc(C)c1C[C@H](N)C(=O)N[C@H](CCCNC(=N)N)C(=O)N[C@H]1Cc2ccccc2CN(CCC(=O)N(Cc2ccccc2)CC(C)C)C1=O,Ki,[5],308 nM
CC(=O)N[C@H]1Cc2ccccc2CN(CC(=O)N(C)Cc2cc(C(F)(F)F)cc(C(F)(F)F)c2)C1=O,Activity,[16],Active
same,Activity,[17],inactive
same,Activity,[18],Toxic
same,Activity,[19],Toxic
same,Activity,[20],Active
same,Activity,[4],Active
Cc1cc(O)cc(C)c1C[C@H](N)C(=O)N[C@H](CCCNC(=N)N)C(=O)N[C@H]1Cc2ccccc2CN(CCC(=O)N(C)Cc2cc(C(F)(F)F)cc(C(F)(F)F)c2)C1=O,Ki,[10],0.08 nM
same,Ki,[11],2.14 nM
same,Ratio Ki,[1],25.3
same,Kb,[21],912 nM
same,Ki,[5],59.7 nM
same,IC50,[12],11.3 nM
same,IC50,[13],6.2 nM
Cc1cc(O)cc(C)c1C[C@H](N)C(=O)N[C@H](CCCNC(=N)N)C(=O)N[C@H]1Cc2ccccc2CN(CC(=O)N(Cc2ccccc2)CC(C)C)C1=O,Ki,[5],1020 nM
same,Activity,[14],Active
same,Ke,[15],5.91 nM
same,IC50,[13],28.7 nM
Cc1cc(O)cc(C)c1C[C@H](N)C(=O)N[C@H](CCCNC(=N)N)C(=O)N[C@H]1Cc2ccccc2CN(CC(=O)N(C)Cc2ccccc2)C1=O,Ratio Ki,[1],24.8
Cc1cc(O)cc(C)c1C[C@H](N)C(=O)N[C@H](CCCNC(N)=O)C(=O)N[C@H]1Cc2ccccc2CN(CCC(=O)N(C)Cc2cc(C(F)(F)F)cc(C(F)(F)F)c2)C1=O,Ki,[10],0.37 nM
same,Ki,[11],0.55 nM
same,Ratio Ki,[1],1.5
same,Kb,[21],537 nM
same,Ki,[5],34.7 nM
same,IC50,[12],2.03 nM
same,IC50,[13],1.06 nM
CN1CC[C@]23c4c5ccc(O)c4O[C@H]2[C@@H](O)C=C[C@H]3[C@H]1C5 [MORPHINE],Activity,[22],Active
same,Activity,[4],Active
same,ED50,[23],0.49 nmol
same,ED50,[24],6.25 nmol
same,ED50,[25],377 nmol
same,Activity,[26],Active
same,Activity,[27],Active
same,Activity,[28],inactive
same,Activity,[29],inactive
same,Activity,[30],inactive
same,Activity,[31],inactive
Cc1cc(O)cc(C)c1C[C@H](N)C(=O)N[C@H](CCCNC(=N)N)C(=O)N[C@H]1Cc2ccccc2CN(CC(=O)NCc2ccccc2)C1=O,Ki,[10],0.14 nM
same,Ki,[11],0.62 nM
same,Ratio Ki,[1],4.4
same,Ki,[5],6190 nM
same,IC50,[12],4.44 nM
same,IC50,[13],3.5 nM
